From ChEMBL document CHEMBL1156781, “The binding of synthetic retinoids to lipocalin beta-lactoglobulins” (J Med Chem, 2010)
Converted amounts (≈) assume the structure as drawn. The source made the active and inactive calls. The calls are words filed in the database; no cut-off is given here.

Experiments:
[1] = tested on: Rangifer tarandus; test: (§1) Binding affinity to reindeer beta-lactoglobulin by fluorescence spectroscopy
[2] = target: T1, Beta-lactoglobulin (Bos taurus) (UniProt P02754); test: Binding affinity to bovine beta-lactoglobulins at 100 uM by ultrafiltration/HPLC method
T1 sequence (whole entry): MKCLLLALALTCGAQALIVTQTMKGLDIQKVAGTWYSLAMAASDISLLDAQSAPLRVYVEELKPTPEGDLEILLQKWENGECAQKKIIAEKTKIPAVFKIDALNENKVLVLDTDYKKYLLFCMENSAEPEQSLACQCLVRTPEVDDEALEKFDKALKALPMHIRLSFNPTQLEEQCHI
Procedure, shortened: (§2)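 Ultrafiltration sampling with HPLC analysis. Ligand at 100 μM was allowed to interact with βLG at 50 μM, and the fraction of ligand found in the retentate was quantified as a percentage.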

[3] = Solubility in PBS assessed as aggregate diameter size at 200 uM by dynamic light scattering method
[4] = tested on: Rangifer tarandus; test: Binding affinity to reindeer beta-lactoglobulin at 100 uM by ultrafiltration/HPLC method; procedure, shortened: as §2
[5] = target: T1, Beta-lactoglobulin (Bos taurus); test: (§3) Binding affinity to bovine beta-lactoglobulins by fluorescence spectroscopy
[6] = Solubility assessed as lowest drug level in which detectable aggregates formed by dynamic light scattering method; format: physicochemical
Procedure, shortened: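 Retinoid dilutions in PBS measured by dynamic light scattering. The critical concentration is the lowest level giving DLS-detectable aggregates. Concentrations ran up to 200 μM.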

[7] = Solubility assessed as aggregate formation at >= pH 5 by dynamic light scattering method; format: physicochemical; conditions: buffer
Procedure, shortened: (§4)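 Retinoids diluted in acid buffer spanning pH 2.0 to 7.0 and examined by dynamic light scattering for aggregate signal.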

[8] = target: T1, Beta-lactoglobulin (Bos taurus); test: Binding affinity to bovine beta-lactoglobulins assessed as aggregate diameter size formed at 200 uM by dynamic light scattering method
Procedure, shortened: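 Retinoid at 200 μM diluted in PBS and measured by dynamic light scattering as mean intensity and particle diameter (kCps/nm). Bovine βLG was then added to the cuvette at 50 μM, and a second run followed a 30 min stabilization phase.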

[9] = as §1; set-up: species or system Rangifer tarandus
[10] = target: T2, Beta-lactoglobulin (Bos taurus, UniProt P02754); test: as §3
T2 sequence (P02754 whole entry): T1 sequence (whole entry)

[11] = Solubility assessed as aggregate formation at <= pH 4 by dynamic light scattering method; format: physicochemical; conditions: buffer; procedure, shortened: as §4

Compound | Activity [1] | Activity [2] | Activity [3] | Activity [4] | Activity [5] | solubility [6] | solubility [7] | Activity [8] | Kd [9] | Kd [10] | solubility [11]
CC1=C(/C=C/c2ccc(/C=C/C(=O)O)cc2)C(C)(C)CCC1 | – | 29.1% | 668.7 nm | 18.8% | – | 100 µM (≈ 29.6 µg/mL) | – | 188 nm | 0.107 µM | 0.153 µM | Insoluble
C/C(=C\c1ccc(C(=O)O)cc1)c1ccc2c(c1)C(C)(C)CCC2(C)C | Active | Active | 848.5 nm | Active | Active | 50 µM (≈ 17.4 µg/mL) | Insoluble | 243 nm | – | – | –

The remaining lines, values ahead:

Activity [1] | Activity [2] | Activity [3] | Activity [4] | Activity [5] | solubility [6] | solubility [7] | Activity [8] | Kd [9] | Kd [10] | solubility [11] | Compound
Active | Active | 818.1 nm | Active | Active | 100 µM (≈ 39.2 µg/mL) | Insoluble | 424 nm | – | – | – | CC1=C(/C=C/C(C)=C/C=C/C(C)=C/C(=O)Nc2ccc(O)cc2)C(C)(C)CCC1 [FENRETINIDE]
– | 7.9% | 972.2 nm | 7.6% | – | – | – | 129 nm | 0.2 µM | – | Insoluble | CC1=C(/C=C/C(C)=C/C=C/C(C)=C/CO)C(C)(C)CCC1 [RETINOL]
– | 7% | 791.6 nm | 11% | Active | – | Insoluble | 276 nm | – | – | – | COC(=O)/C=C/c1ccc(/C=C/C2=C(C)CCCC2(C)C)cc1
